D1 allo mod = D1 CRE-luciferase signal change, two-sided – cell-based, HEK293 D1, dopamine EC30, D1 allosteric modulator project, primary screen; dopamine EC30 potentiation; actives deviate in either direction; AID 641, 2007; B-score at 10 µM; 5.9% of 58,000 active;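 active = luminescence count or its row- and column-corrected plate score outside the 99.7% band of the plate's sample wells, on either side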
HEK293 NFkB inh = inhibitors of PMA/ionomycin-induced NF-kB reporter, primary screen, antigen receptor NF-kB inhibitor project, cell-based, HEK-293 luciferase reporter, luminescence. HEK-293 NF-kB luciferase reporter. inhibition, % at 3 µM. 0.21% of 62,000 active. AID 465, 2006;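 active = inhibition above the mean of all tested compounds plus 3 SD, cut at about 40% in these data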;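 note: 0% = stimulated DMSO wells and 100% = 10 µM reference inhibitor 5653914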
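Material: HEK-293 cells with stable firefly luciferase reporter driven by four HIV NF-kB elements / Also added: PMA plus ionomycin mix as NF-kB-activating stimulus / Compound dosing: 3 µM once, 0.30% DMSO / Times: 1 h pretreatment, 16 h stimulation, 37 °C / Signal: luminescence / Evaluation: per-plate % inhibition versus controls / Benchmarks: DMSO and 10 µM reference inhibitor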
M1 ag = M1 muscarinic receptor agonists, primary screen, CHO-M1 cells, Fluo-4 calcium, agonist mode | Muscarinic acetylcholine receptor M1 | 3% of 64,000 active | B-score at 10 µM | Fluo-4 calcium fluorescence; stronger effect = higher value;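 active = fluorescence rise, raw or as B-score row- and column-corrected plate score, outside the 99.7% band of its plate's samples, either direction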
M1 antag = antagonists of rat M1 muscarinic receptor; AID 628, 2007; Muscarinic acetylcholine receptor M1 (Rattus norvegicus), P08482; CHO-M1 cells, Fluo-4 calcium, ACh EC80 antagonist mode; stronger effect = lower value; B-score at 10 µM; 3.4% of 64,000 active;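 active = calcium fluorescence response, raw or row-and-column corrected B-score, differing from the plate sample mean either way at a set confidence level, mostly lower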
hDAT+cocaine = changed hDAT dopamine uptake under cocaine IC80, either direction, primary screen, cocaine antagonist project, cell-based, LLC-PK1 hDAT, [14C]-dopamine uptake, MLSMR | Sodium-dependent dopamine transporter (Homo sapiens), Q01959 | LLC-PK1 hDAT cells, [14C]-dopamine uptake with cocaine IC80; actives deviate in either direction | B-score at 10 µM | 1.3% of 110,000 active | AID 449768, 2010;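 active = Z score or B-score, a plate-position-corrected score, falls beyond the plate's 99.7% confidence bounds, in either direction; inactive = both scores lie inside the 99.7% bounds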;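 note: scored against the spread of the other compound wells on the same plate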
Jurkat tox 60K = cytotoxicity toward Jurkat T cells, primary screen, cytotoxicity control, cell-based, Jurkat E6.1, 60K MLSMR library. Jurkat E6.1 viability, ATP luminescence, 48 h. inhibition, % at 4 µM. 1.2% of 56,000 active;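 active = inhibition above the mean inhibition of all tested compounds plus 3 SD, cut at about 28% in these data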
M1 agonist conf = rat M1 muscarinic receptor agonists, confirmation, CHO-M1 cells, Fluo-4 calcium, duplicate retest; 19% of 1,700 active; AID 1488, 2009; shares compounds with M1 ag; Fluo-4 calcium fluorescence, agonist mode; actives lie on both sides; fluorescence change (max-min) at 10 µM;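 active = fluorescence change differs from the solvent-only DMSO control mean at a set confidence level in both duplicate runs; inconclusive = differs from solvent-only control mean in just one of two runs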;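 note: an EC20 dose of acetylcholine follows compound addition during the same imaging run; raw fluorescence intensity difference in instrument units with no normalization to controls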
M4 agonist ctr = agonist activity at rat M4 receptor, confirmation, counter-screen for M1 allosteric modulator project, cell-based, agonist mode; 9% of 1,700 active; fluorescence change (max-min) at 10 µM; shares compounds with M1 ag; CHO M4/Gqi5 cells, Fluo-4 calcium fluorescence; actives lie on both sides;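 active = fluorescence change differing from the plate's solvent-only control wells at 99.7% confidence in both duplicates, whether higher or lower; inconclusive = differs from solvent controls in only one of two duplicates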
Target sequence (P08485 whole entry, looked up): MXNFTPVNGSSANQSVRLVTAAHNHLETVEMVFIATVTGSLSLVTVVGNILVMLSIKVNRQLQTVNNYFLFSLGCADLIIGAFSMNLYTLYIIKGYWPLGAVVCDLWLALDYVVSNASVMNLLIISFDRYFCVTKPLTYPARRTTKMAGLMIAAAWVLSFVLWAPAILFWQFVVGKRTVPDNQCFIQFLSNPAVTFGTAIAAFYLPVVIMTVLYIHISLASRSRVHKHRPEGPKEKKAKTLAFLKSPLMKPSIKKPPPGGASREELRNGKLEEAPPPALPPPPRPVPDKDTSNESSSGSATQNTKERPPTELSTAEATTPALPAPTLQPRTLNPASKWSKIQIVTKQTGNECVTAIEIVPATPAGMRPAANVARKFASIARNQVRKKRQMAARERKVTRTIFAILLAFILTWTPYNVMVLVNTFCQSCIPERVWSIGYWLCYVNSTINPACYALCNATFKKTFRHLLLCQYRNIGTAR
* marks the source's active call; other numbers are inactive results; ? = inconclusive; . = no result given. This is a sample that favours compounds with a hit; in the whole collection about 7.6% have one here.

SMILES | D1 allo mod | HEK293 NFkB inh | M1 ag | M1 antag | hDAT+cocaine | Jurkat tox 60K | M1 agonist conf | M4 agonist ctr
CC(C)n1nnnc1SCC(=O)NCc1ccc2c(c1)OCO2 | . | . | . | . | -0.17 | . | . | .
CCOc1cc(C(=O)O)cc(Cl)c1OCC#N | . | 3 | 0.44 | -0.63 | -0.24 | 0 | . | .
COC(C(=O)Nc1ccc(F)cc1F)c1ccccc1 (stereo not drawn) | . | . | . | . | -0.017 | . | . | .
Oc1ccc2oc3c(c2c1/C=N/n1cnnc1)CCCC3 | -0.71 | 15 | 1.3* | 1.2 | -0.081 | 9 | ? | -61
O=C(CN1CCN(S(=O)(=O)c2ccc(F)cc2)CC1)Nc1ccc2c(c1)OCO2 | 1.5 | 6 | -1.6 | 0.84 | -0.84 | 3 | . | .
CCOc1ccc(C(CC(=O)O)NC(=O)c2ccco2)cc1 (stereo not drawn) | . | . | . | . | -0.013 | . | . | .
CC(C)CCn1c(SCCc2ccccc2)nc2c1c(=O)[nH]c(=O)n2C | -0.54 | 15 | -0.0074 | 0.36 | -0.1 | -1 | . | .
CC1CCN(c2nc(-c3ccco3)c3c(c2C#N)CC(C)(C)OC3)CC1 | 4.2 | 12 | 4.5* | 0.094 | -1.6 | 3 | -1.4 | -16
O=C1C2CC=C(Cl)CC2C(=O)N1CC1Cc2ccccc2CO1 (stereo not drawn) | 2.4 | 15 | 2.2* | 0.43 | 0.47 | 5 | 28 | -18
O=C1C2C3CCCC3=C3CCCC3C2C(=O)N1c1ccc(Cl)cc1 (stereo not drawn) | -0.49 | 7 | 4.2* | -0.9 | -0.032 | 2 | ? | -38
Cc1ccc(C)c(C2=CSC3=NCCN23)c1 | -0.19 | 1 | -0.77 | -0.16 | -0.13 | -1 | . | .
CC(C)NS(=O)(=O)c1ccc(CCC(=O)NCc2ccco2)cc1 | -0.074 | 17 | -0.46 | 0.24 | -0.56 | . | . | .
O=C(Nc1cccc(-c2csc(-c3ccccc3)n2)c1)c1cccs1 | . | . | . | . | 1.5 | . | . | .
COc1cccc(/C=N/n2c(C)c3c(C)nnc(C)c3c2C)c1O | -1.2 | 18 | 0.17 | -0.24 | . | -3 | . | .
CCCCCCc1cc2cc(C(=O)NC)c(=N)oc2cc1O | . | . | 401* | -15* | -0.75 | . | 3193* | 2756*
COC(=O)c1[nH]c2ccc(Br)cc2c1NC(=O)CN1CCCc2ccccc21 | . | . | . | . | -0.33 | . | . | .
CCOC(=O)c1c(NC(=O)CSc2nnc(-c3ccccc3C)n2C)sc(C(C)=O)c1C | 0.58 | 12 | 2.4* | -5.2* | 0.33 | 16 | -9.6 | ?
COCCNC(=O)c1c(N)n(CCC2=CCCCC2)c2nc3ccccc3nc12 | -0.016 | . | 6.2* | 0.78 | 0.81 | . | 5.8 | -8.2
CCOC(=O)C1CCN(c2nc3ccccc3nc2C(C#N)C(=O)OCCOC)CC1 (stereo not drawn) | 0.38 | . | 6.2* | -0.027 | 0.021 | . | 0 | -9.6
COc1ccc(CNC(=O)Nc2cccc(C)c2)cc1 | -0.19 | -5 | -2.1 | 0.32 | 1.1 | 2 | . | .
Cc1noc(C)c1S(=O)(=O)Nc1ccc(O)c2c(=O)cc(-c3ccccc3Cl)oc12 | . | . | . | . | -0.33 | . | . | .
CN(C)S(=O)(=O)N1CCN(S(=O)(=O)c2ccccc2)CC1 | 1.2 | 17 | 1.1 | 0.095 | -0.52 | -2 | . | .
O=C(CCCC(=O)OCC(=O)c1ccc(F)cc1)Nc1cc(C(F)(F)F)ccc1Cl | . | . | . | . | 1.3 | . | . | .
COc1ccc(Cl)cc1CN1CCN(c2nc(C)cc(C)c2C#N)CC1 | 0.41 | 16 | 7.4* | 0.0097 | -0.92 | 0 | 21 | 5.9
CC1S/C(=C(\C#N)C(=O)NCc2ccco2)N(c2ccc(F)cc2)C1=O (stereo not drawn) | 1.7 | 6 | -0.53 | 0.13 | 0.051 | 4 | . | .
SMILES | D1 allo mod | HEK293 NFkB inh | M1 ag | M1 antag | hDAT+cocaine | Jurkat tox 60K | M1 agonist conf | M4 agonist ctr
O=S(=O)(Nc1nc2ccccc2nc1N1CCN(c2ccccn2)CC1)c1ccc(Cl)cc1 | -0.77 | 1 | 9.2* | -0.32 | -0.48 | 13 | 46 | ?
Cc1ccc(C2CC(c3cccc(Cl)c3)n3nc(N)nc3N2)cc1 (stereo not drawn) | . | 8 | -0.89 | 0.65 | -1.4 | -2 | . | .
COc1ccc(OCC(O)Cn2c(=N)n(CCN3CCOCC3)c3ccccc32)cc1 (stereo not drawn) | -1.2 | -3 | 7.5* | -0.021 | 0.076 | -5 | -26 | -30
COc1ccc(OC)c(CN2CCN(C(=O)c3cccs3)CC2)c1 | 0.59 | 4 | 15* | -0.4 | 0.33 | -8 | -19 | ?
Cc1ccc(-c2nc(CSCC(=O)N3CCN(c4ccccn4)CC3)c(C)o2)cc1 | -2.9 | 13 | 5.6* | -2.3* | 1.7 | 29 | ? | -52
O=C1CC(c2ccncc2)c2cc3c(cc2N1)OCO3 (stereo not drawn) | 1.5 | 10 | 2.4* | 0.073 | -0.022 | -1 | -8.1 | ?
Cc1ccc(C(=O)Nc2cccc(-c3cnc4ccccc4n3)c2)cc1 | . | . | . | . | 1.5 | . | . | .
Cc1ccc(C(C(=O)NCC2CCCO2)N(Cc2ccccc2F)C(=O)Cn2nnc(-c3cccs3)n2)cc1 (stereo not drawn) | . | . | . | . | 0.18 | . | . | .
Cc1nc2cc(-c3ccc(Cl)cc3)nn2c(C)c1CCC(=O)NCc1ccco1 | . | . | . | . | -0.013 | . | . | .
O=C(c1cc2nc(-c3ccccc3)cc(-c3ccccc3)n2n1)N1CCN(C(=O)c2ccco2)CC1 | -2.3 | 26 | 3.5* | -0.82 | 1.8 | 1 | -20 | -21
COc1cccc(-n2nc(-c3ccnn3-c3ccc(C)cc3)c(=O)n(C)c2=O)c1 | . | . | . | . | -0.81 | . | . | .
CC1(C)Cc2c(C#N)c(N3CCOCC3)nc(Cc3ccccc3)c2CO1 | . | . | 4.2* | -0.73 | -0.98 | . | -6.5 | ?
O=C(NCCCc1ccccc1)c1ccccc1O | -0.63 | . | -2 | -0.31 | 1.1 | . | . | .
O=c1c(/C=N/O)coc2ccc3ccccc3c12 | 0.25 | 9 | -0.31 | -0.63 | -0.46 | 1 | . | .
COc1ccc(-c2cc(C(F)(F)F)n3ncc(C(=O)NCc4ccco4)c3n2)cc1 | 0.4 | 17 | 2.9* | -0.69 | 0.11 | -2 | 10 | 4.9
COc1ccccc1N1CCN(C(=O)CCNS(=O)(=O)c2ccc(Br)s2)CC1 | -0.52 | 5 | 2.6* | 0.66 | -3.9* | -6 | ? | -77

High-throughput results (PubChem BioAssay)
